Published values collected from several papers.
Target: Serine/threonine-protein kinase RIO3 (RIOK3, Homo sapiens, UniProt O14730)
Sequence (O14730 1-519, as in one of the studies): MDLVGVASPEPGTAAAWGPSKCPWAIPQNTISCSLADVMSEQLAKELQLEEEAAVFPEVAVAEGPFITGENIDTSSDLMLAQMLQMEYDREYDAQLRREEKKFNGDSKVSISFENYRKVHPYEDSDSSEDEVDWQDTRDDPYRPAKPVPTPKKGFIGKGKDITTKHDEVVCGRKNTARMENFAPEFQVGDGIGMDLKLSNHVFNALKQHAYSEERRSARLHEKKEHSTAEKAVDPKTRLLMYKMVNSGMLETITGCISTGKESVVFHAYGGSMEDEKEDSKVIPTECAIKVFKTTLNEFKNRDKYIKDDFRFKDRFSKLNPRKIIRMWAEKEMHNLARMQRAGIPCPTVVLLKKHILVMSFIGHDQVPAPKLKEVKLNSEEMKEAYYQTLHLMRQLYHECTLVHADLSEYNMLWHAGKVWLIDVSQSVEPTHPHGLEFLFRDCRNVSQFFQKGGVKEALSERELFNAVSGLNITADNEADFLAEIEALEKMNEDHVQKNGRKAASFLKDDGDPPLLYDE

With `COc1cnc(Nc2cccc(S(N)(=O)=O)c2)nc1N1CCN(c2ccccc2)CC1` the remaining binding was 91% (binding, competition with immobilised ligand; 1 µM).
With `O=C(c1ccc(Nc2ncc(Cl)c(-c3ccc(Cl)s3)n2)cc1)N1CCC(N2CCCC2)CC1` the remaining binding was 0% (binding, competition with immobilised ligand; 1 µM).
`CCS(=O)(=O)c1cc2cc(C[C@](O)(CC(C)(C)c3ccc(F)cc3C(N)=O)C(F)(F)F)[nH]c2cn1` has a remaining binding of 91% (cell-free assay, competition with immobilised ligand; 1 µM).
`O=C(NCCCN1CCOCC1)c1ccc(Nc2ncc(Cl)c(-c3ccc(Cl)s3)n2)cc1` has a remaining binding of 0.4% (binding, competition with immobilised ligand; 1 µM).
`F[C@@H]1CCN(c2nccc(-c3cnn4ncccc34)n2)C1` has a remaining binding of 85% (binding; 1 µM).
For `O=C(NCC1CCOCC1)c1n[nH]cc1NC(=O)c1c(F)cccc1F`, the remaining binding was 84% (binding, competition with immobilised ligand; 1 µM).
The remaining binding of `COc1cnc(Nc2cccc(S(N)(=O)=O)c2)nc1N1CCN(c2ccccc2)C(=O)C1` is reported as 57% (binding, competition with immobilised ligand; 1 µM).
`CCCOc1ccc([C@@H]2[C@@H](C(=O)O)[C@H](c3ccc4c(c3)OCO4)CN2CC(=O)Nc2c(CC)cccc2CC)cc1` has a remaining binding of 100% (cell-free assay, competition with immobilised ligand; 1 µM).
`O=C(NCCCN1CCOCC1)c1ccc(Nc2nccc(-c3cc4ccccc4s3)n2)cc1` has a remaining binding of 1.7% (binding, competition with immobilised ligand; 1 µM).
`Cc1cc(NC(=O)c2cccc(S(F)(F)(F)(F)F)c2)cc(-n2ccn3nc(-c4cccnc4)cc23)c1` has a remaining binding of 85.9% (cell-free assay, competition with immobilised ligand; 1 µM).
With `CN(CCCC(F)(F)F)c1nccc(-c2cnn3ncccc23)n1` the remaining binding was 100% (binding; 1 µM).
With `CO[C@@H](C)c1c(Nc2ccc([C@H](N(C)C(=O)C3CCS(=O)(=O)CC3)C(F)(F)F)cc2)cnc2cc(Cl)nn12` the remaining binding was 82% (cell-free assay, competition with immobilised ligand; 1 µM).
With `CN(C)c1nccc(-c2cnn3ncccc23)n1` the remaining binding was 100% (binding; 1 µM).
`COc1ccc2c(O[C@@H]3C[C@H]4C(=O)N[C@]5(C(=O)O)CC5/C=C\CCCCC[C@H](NC(=O)OC5CCCC5)C(=O)N4C3)cc(-c3csc(NC(=O)C(C)C)n3)nc2c1C` (stereo partly shown) has a remaining binding of 100% (cell-free assay, competition with immobilised ligand; 1 µM).
With `N[C@@H]1CCN(c2nccc(-c3cnn4ncccc34)n2)C1` the remaining binding was 100% (binding; 1 µM).
`CC(=O)N1CCC(c2ccc(C(=O)NC(=N)N)cc2C(F)(F)F)CC1` has a remaining binding of 100% (cell-free assay, competition with immobilised ligand; 1 µM).
With `CCN1CCN(Cc2ccc(C(=O)Nc3ccc(C)c(Oc4ccc5c(c4)CC(=O)N5)c3)cc2C(F)(F)F)CC1` the remaining binding was 100% (binding, competition with immobilised ligand; 1 µM).
For `COc1ncc2cc3ccccc3nc2c1C#N`, the remaining binding was 97% (cell-free assay, competition with immobilised ligand; 5 µM).
With `C[C@@H]1CCN(c2nccc(-c3cnn4ncccc34)n2)C1` the remaining binding was 100% (binding; 1 µM).
`C[C@@H](c1ccc(-n2cnc3c(N)ncnc32)cc1)N1CCc2nn(C)c(Cc3ccccc3)c2C1=O` has a remaining binding of 76% (binding, competition with immobilised ligand; 0.1 µM).
`Cc1cnn2ncc(-c3ccnc(N(C)C)n3)c2c1` gave a remaining binding of 100% (binding; 1 µM).
For `C=CC(=O)N1CCC(C(=O)NCC(=O)N2CCN(c3nc(-c4cnc(N)nc4C(F)F)nc(N4CCOCC4)n3)CC2)CC1`, the remaining binding was 100% (binding, competition with immobilised ligand; 1 µM).
